Laboratory results as given in ChEMBL document CHEMBL5058577, “EUbOPEN Chemogenomics Library 2 (Multiplex)” (2022).

Test system: HEK-293T
Assay: Multiplex assay against HEK293T
Assay type: toxicity, cell-based
Conditions: human
Method in brief: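 On a CQ1 microscope at 37°C and 5% CO2, live cells were imaged after compound addition. They had been stained at seeding with Hoechst33342, BioTracker Green Microtubule Cytoskeleton Dye, MitoTracker Red and Annexin V Alexa Fluor 680. CellPathfinder machine-learning gating assigned cells to Hoechst high-intensity objects or normal cells, normal cells to healthy, pyknosed or fragmented nuclei, and pyknosed cells to mitotic or apoptotic. Tubulin, mitochondrial-mass and membrane-permeability phenotypes are per cents of healthy-nucleus cells.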

[1] = 12 h, 1 µM, compound concentration 1 uM, replicate 1
[2] = 12 h, 1 µM, compound concentration 1 uM, replicate 2
[3] = 12 h, 10 µM, compound concentration 10 uM, replicate 1
[4] = 12 h, 10 µM, compound concentration 10 uM, replicate 2
[5] = 24 h, 1 µM, compound concentration 1 uM, replicate 1
[6] = 24 h, 1 µM, compound concentration 1 uM, replicate 2
[7] = 24 h, 10 µM, compound concentration 10 uM, replicate 1
[8] = 24 h, 10 µM, compound concentration 10 uM, replicate 2
[9] = 48 h, 1 µM, compound concentration 1 uM, replicate 1
[10] = 48 h, 1 µM, compound concentration 1 uM, replicate 2
[11] = 48 h, 10 µM, compound concentration 10 uM, replicate 1
[12] = 48 h, 10 µM, compound concentration 10 uM, replicate 2

Cc1cc(=O)n(C)c2cc(N3C(=O)CC[C@H](NS(=O)(=O)CC(C)C)[C@H]3c3ccc(Cl)cc3)ccc12
Population Apoptotic (%) [1]: 43% | Population Fragmented Nuclei (%) [1]: 7% | Population Healthy Nuclei (%) [1]: 83% | Population Hoechst High Intensity Objects (%) [1]: 8% | Population Membrane Permeable-Phenotype (%) [1]: 0% | Population Mitochondria Different-Phenotype (%) [1]: 41% | Population Mitotic Cells (%) [1]: 56% | Population Normal (%) [1]: 91% | Population Pyknosed Nuclei (%) [1]: 8% | Population Tubulin-Different-Phenotype (%) [1]: 32% | Total Cell Count [1]: 454 | Population Apoptotic (%) [2]: 63% | Population Fragmented Nuclei (%) [2]: 6% | Population Healthy Nuclei (%) [2]: 78% | Population Hoechst High Intensity Objects (%) [2]: 6% | Population Mitochondria Different-Phenotype (%) [2]: 53% | Population Mitotic Cells (%) [2]: 36% | Population Normal (%) [2]: 93% | Population Pyknosed Nuclei (%) [2]: 14% | Population Tubulin-Different-Phenotype (%) [2]: 14% | Total Cell Count [2]: 265 | Population Apoptotic (%) [3]: 47% | Population Fragmented Nuclei (%) [3]: 4% | Population Healthy Nuclei (%) [3]: 70% | Population Hoechst High Intensity Objects (%) [3]: 11% | Population Membrane Permeable-Phenotype (%) [3]: 0% | Population Mitochondria Different-Phenotype (%) [3]: 75% | Population Mitotic Cells (%) [3]: 52% | Population Normal (%) [3]: 88% | Population Pyknosed Nuclei (%) [3]: 24% | Population Tubulin-Different-Phenotype (%) [3]: 81% | Total Cell Count [3]: 368 | Population Apoptotic (%) [4]: 50% | Population Fragmented Nuclei (%) [4]: 6% | Population Healthy Nuclei (%) [4]: 66% | Population Hoechst High Intensity Objects (%) [4]: 16% | Population Mitochondria Different-Phenotype (%) [4]: 86% | Population Mitotic Cells (%) [4]: 49% | Population Normal (%) [4]: 83% | Population Pyknosed Nuclei (%) [4]: 27% | Population Tubulin-Different-Phenotype (%) [4]: 66% | Total Cell Count [4]: 331 | Population Apoptotic (%) [5]: 33% | Population Fragmented Nuclei (%) [5]: 9% | Population Healthy Nuclei (%) [5]: 81% | Population Hoechst High Intensity Objects (%) [5]: 4% | Population Membrane Permeable-Phenotype (%) [5]: 0% | Population Mitochondria Different-Phenotype (%) [5]: 25% | Population Mitotic Cells (%) [5]: 66% | Population Normal (%) [5]: 95% | Population Pyknosed Nuclei (%) [5]: 9% | Population Tubulin-Different-Phenotype (%) [5]: 19% | Total Cell Count [5]: 646 | Population Apoptotic (%) [6]: 36% | Population Fragmented Nuclei (%) [6]: 4% | Population Healthy Nuclei (%) [6]: 82% | Population Hoechst High Intensity Objects (%) [6]: 5% | Population Membrane Permeable-Phenotype (%) [6]: 1% | Population Mitochondria Different-Phenotype (%) [6]: 42% | Population Mitotic Cells (%) [6]: 63% | Population Normal (%) [6]: 94% | Population Pyknosed Nuclei (%) [6]: 13% | Population Tubulin-Different-Phenotype (%) [6]: 17% | Total Cell Count [6]: 327 | Population Apoptotic (%) [7]: 34% | Population Fragmented Nuclei (%) [7]: 7% | Population Healthy Nuclei (%) [7]: 72% | Population Hoechst High Intensity Objects (%) [7]: 9% | Population Membrane Permeable-Phenotype (%) [7]: 0% | Population Mitochondria Different-Phenotype (%) [7]: 67% | Population Mitotic Cells (%) [7]: 65% | Population Normal (%) [7]: 90% | Population Pyknosed Nuclei (%) [7]: 19% | Population Tubulin-Different-Phenotype (%) [7]: 67% | Total Cell Count [7]: 419 | Population Apoptotic (%) [8]: 76% | Population Fragmented Nuclei (%) [8]: 8% | Population Healthy Nuclei (%) [8]: 67% | Population Hoechst High Intensity Objects (%) [8]: 22% | Population Mitochondria Different-Phenotype (%) [8]: 85% | Population Mitotic Cells (%) [8]: 23% | Population Normal (%) [8]: 77% | Population Pyknosed Nuclei (%) [8]: 23% | Population Tubulin-Different-Phenotype (%) [8]: 71% | Total Cell Count [8]: 328 | Population Apoptotic (%) [9]: 25% | Population Fragmented Nuclei (%) [9]: 14% | Population Healthy Nuclei (%) [9]: 78% | Population Hoechst High Intensity Objects (%) [9]: 3% | Population Membrane Permeable-Phenotype (%) [9]: 0% | Population Mitochondria Different-Phenotype (%) [9]: 17% | Population Mitotic Cells (%) [9]: 74% | Population Normal (%) [9]: 96% | Population Pyknosed Nuclei (%) [9]: 6% | Population Tubulin-Different-Phenotype (%) [9]: 15% | Total Cell Count [9]: 985 | Population Apoptotic (%) [10]: 31% | Population Fragmented Nuclei (%) [10]: 11% | Population Healthy Nuclei (%) [10]: 79% | Population Hoechst High Intensity Objects (%) [10]: 7% | Population Mitochondria Different-Phenotype (%) [10]: 20% | Population Mitotic Cells (%) [10]: 68% | Population Normal (%) [10]: 92% | Population Pyknosed Nuclei (%) [10]: 9% | Population Tubulin-Different-Phenotype (%) [10]: 17% | Total Cell Count [10]: 454 | Population Apoptotic (%) [11]: 56% | Population Fragmented Nuclei (%) [11]: 12% | Population Healthy Nuclei (%) [11]: 77% | Population Hoechst High Intensity Objects (%) [11]: 10% | Population Membrane Permeable-Phenotype (%) [11]: 1% | Population Mitochondria Different-Phenotype (%) [11]: 67% | Population Mitotic Cells (%) [11]: 43% | Population Normal (%) [11]: 89% | Population Pyknosed Nuclei (%) [11]: 10% | Population Tubulin-Different-Phenotype (%) [11]: 58% | Total Cell Count [11]: 548 | Population Apoptotic (%) [12]: 66% | Population Healthy Nuclei (%) [12]: 67% | Population Hoechst High Intensity Objects (%) [12]: 19% | Population Membrane Permeable-Phenotype (%) [12]: 0% | Population Mitochondria Different-Phenotype (%) [12]: 76% | Population Mitotic Cells (%) [12]: 33% | Population Normal (%) [12]: 80% | Population Pyknosed Nuclei (%) [12]: 19% | Population Tubulin-Different-Phenotype (%) [12]: 56% | Total Cell Count [12]: 371
